ChEMBL document CHEMBL4706728, “Discovery of a Highly Selective and Potent TRPC3 Inhibitor with High Metabolic Stability and Low Toxicity” (ACS Med Chem Lett, 2021)
Calls of active or inactive are those of the source. No cut-off for these calls is given here.

How the values were obtained:
[1] = target: T1, Short transient receptor potential channel 3 (Homo sapiens, UniProt Q13507); assay: Inhibition of human TRPC3 expressed in HEK293 cells assessed as inhibition of GSK170-induced current in presence of 2 mM extracellular calcium by whole cell patch-clamp method; assay type: cell-based
T1 sequence (Q13507 whole entry): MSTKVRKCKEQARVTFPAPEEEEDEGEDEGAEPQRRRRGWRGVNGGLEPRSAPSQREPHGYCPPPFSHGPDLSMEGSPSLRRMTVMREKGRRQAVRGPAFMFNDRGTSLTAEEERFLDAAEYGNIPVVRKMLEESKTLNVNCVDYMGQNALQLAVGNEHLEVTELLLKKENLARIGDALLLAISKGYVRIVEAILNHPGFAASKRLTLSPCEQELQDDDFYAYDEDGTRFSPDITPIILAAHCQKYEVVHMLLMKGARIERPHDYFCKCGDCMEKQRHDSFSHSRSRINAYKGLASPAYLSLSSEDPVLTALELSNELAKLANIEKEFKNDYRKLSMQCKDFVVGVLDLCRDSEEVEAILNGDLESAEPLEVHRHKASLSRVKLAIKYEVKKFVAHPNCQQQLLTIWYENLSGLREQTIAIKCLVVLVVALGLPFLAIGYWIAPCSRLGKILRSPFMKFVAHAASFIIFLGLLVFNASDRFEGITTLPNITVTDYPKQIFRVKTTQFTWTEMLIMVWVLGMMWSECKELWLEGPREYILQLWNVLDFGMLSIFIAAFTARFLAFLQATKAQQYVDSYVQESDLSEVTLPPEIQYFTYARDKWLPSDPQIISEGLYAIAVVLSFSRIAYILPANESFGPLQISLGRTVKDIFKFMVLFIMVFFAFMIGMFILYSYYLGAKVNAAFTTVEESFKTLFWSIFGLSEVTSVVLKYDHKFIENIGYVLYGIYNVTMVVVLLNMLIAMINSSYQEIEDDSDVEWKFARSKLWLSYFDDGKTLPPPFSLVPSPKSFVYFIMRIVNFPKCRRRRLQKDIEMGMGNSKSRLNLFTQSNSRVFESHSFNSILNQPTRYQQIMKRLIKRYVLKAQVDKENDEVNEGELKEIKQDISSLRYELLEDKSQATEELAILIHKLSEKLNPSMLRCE
Method in brief: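 hTRPC3 in HEK293 cells, whole-cell patch clamp with 2 mM extracellular Ca2+. Currents elicited by 1 μM GSK1702934A and challenged with a range of inhibitor concentrations by perfusion. Each concentration tested on separate cells and normalized to the cell's maximum amplitude. Dose–response curve built from the data; mean ± SD.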

[2] = target: T2, Short transient receptor potential channel 3 (Homo sapiens) (UniProt Q13507); assay: Inhibition of human TRPC3 expressed in HEK293 cells assessed as inhibition of OAG-induced current at 0.001 to 10 uM by whole cell patch-clamp method; assay type: cell-based; details: dose 0.001-10 µM
T2 sequence (whole entry): T1 sequence (Q13507 whole entry)
Method in brief: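 Whole-cell recordings of hTRPC3 expressed in HEK293 cells, channel activated by 1-oleoyl-2-acetyl-sn-glycerol (membrane-permeable diacylglycerol analogue) instead of GSK1702934A. Inhibitor at a range of concentrations co-perfused with agonist to build a dose–response profile.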

[3] = target: Transient receptor potential cation channel subfamily V member 4 (Rattus norvegicus) (UniProt Q9ERZ8); assay: Inhibition of rat TRPV4 expressed in HEK293 cells assessed as inhibition of GSK101-induced current at 10 uM by whole cell patch-clamp method; assay type: cell-based
Method in brief: (§1)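 TRP channels overexpressed in HEK293 cells (hTRPA1, rTRPV1, rTRPV4, mouse TRPC6, hTRPC7, hTRPM8). Whole-cell patch clamp with Ca2+-free solutions to avoid desensitization. Channels fully activated with high concentrations of their agonists (AITC for TRPA1, capsaicin for TRPV1, GSK1016790A for TRPV4), then 10 μM test compound perfused with agonist. Result expressed as percentage of peak current blocked; mean ± SD.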

[4] = target: T3, Short transient receptor potential channel 7 (Homo sapiens) (UniProt Q9HCX4); assay: Inhibition of human TRPC7 expressed in HEK293 cells assessed as inhibition of GSK170-induced current at 10 uM by whole cell patch-clamp method; assay type: cell-based; method in brief: as §1
T3 sequence (whole entry): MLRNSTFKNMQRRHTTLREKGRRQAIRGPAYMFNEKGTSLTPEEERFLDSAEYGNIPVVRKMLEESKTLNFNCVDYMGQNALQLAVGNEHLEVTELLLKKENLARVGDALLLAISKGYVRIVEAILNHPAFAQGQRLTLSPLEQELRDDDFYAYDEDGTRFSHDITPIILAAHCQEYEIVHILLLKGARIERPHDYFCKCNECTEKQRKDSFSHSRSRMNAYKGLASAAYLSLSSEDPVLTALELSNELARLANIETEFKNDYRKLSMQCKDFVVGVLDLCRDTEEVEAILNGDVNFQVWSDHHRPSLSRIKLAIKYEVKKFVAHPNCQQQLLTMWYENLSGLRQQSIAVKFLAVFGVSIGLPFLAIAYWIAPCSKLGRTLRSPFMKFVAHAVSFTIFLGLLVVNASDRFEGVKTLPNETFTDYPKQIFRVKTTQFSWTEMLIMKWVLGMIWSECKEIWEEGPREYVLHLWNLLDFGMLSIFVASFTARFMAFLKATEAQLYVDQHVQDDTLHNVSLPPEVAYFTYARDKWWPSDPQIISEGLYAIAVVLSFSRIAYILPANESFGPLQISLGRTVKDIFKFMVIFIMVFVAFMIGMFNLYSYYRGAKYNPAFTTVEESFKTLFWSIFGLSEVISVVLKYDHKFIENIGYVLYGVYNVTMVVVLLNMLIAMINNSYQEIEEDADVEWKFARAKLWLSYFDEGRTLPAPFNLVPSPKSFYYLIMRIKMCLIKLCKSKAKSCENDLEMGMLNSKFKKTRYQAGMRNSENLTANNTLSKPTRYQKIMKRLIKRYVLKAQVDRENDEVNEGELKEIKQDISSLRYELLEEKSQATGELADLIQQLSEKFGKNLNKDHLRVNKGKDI

[5] = target: Transient receptor potential cation channel subfamily M member 8 (Homo sapiens) (UniProt Q7Z2W7); assay: Inhibition of human TRPM8 expressed in HEK293 cells assessed as inhibition of […]-induced current at 10 uM by whole cell patch-clamp method; assay type: cell-based; method in brief: as §1
[6] = system: Hippocampal neurone; assay: Neuroprotective activity in Sprague-Dawley rat primary hippocampal neurons assessed as reduction in Abeta-induced dendrites damage at 0.25 to 1 uM incubated for 16 hrs by MAP2 staining based assay; assay type: functional, tissue-based; details: dose 0.25-1 µM
Method in brief: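 Primary hippocampal neurons from E17 rat embryos, used at 14 DIV. Treated for 16 h with naturally secreted Aβ-containing 7PA2 conditioned medium (CHO medium as control), alone or with test compound at several concentrations. Neurons then immunostained for MAP2 with DAPI, and dendritic length quantified.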

[7] = Toxicity in NSG/ICR mouse assessed as survival at 200 mg/kg, ip administered once daily for 5 days; assay type: organism-based; details: in vivo, 200 mg/kg, 120 h, dose 200 mg/kg/day, time 5 day
Method in brief: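 Mice (n = 5 per group) dosed at 200 mg/kg by intraperitoneal injection once daily for 5 consecutive days. Survival monitored. Body weight expressed as mean percent change ± SD relative to weight at the start of treatment (day 0), with 15% weight loss as the reference line.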

Sequence of Transient receptor potential cation channel subfamily V member 4 (Rattus norvegicus) (Q9ERZ8 whole entry, the tested form may be a part): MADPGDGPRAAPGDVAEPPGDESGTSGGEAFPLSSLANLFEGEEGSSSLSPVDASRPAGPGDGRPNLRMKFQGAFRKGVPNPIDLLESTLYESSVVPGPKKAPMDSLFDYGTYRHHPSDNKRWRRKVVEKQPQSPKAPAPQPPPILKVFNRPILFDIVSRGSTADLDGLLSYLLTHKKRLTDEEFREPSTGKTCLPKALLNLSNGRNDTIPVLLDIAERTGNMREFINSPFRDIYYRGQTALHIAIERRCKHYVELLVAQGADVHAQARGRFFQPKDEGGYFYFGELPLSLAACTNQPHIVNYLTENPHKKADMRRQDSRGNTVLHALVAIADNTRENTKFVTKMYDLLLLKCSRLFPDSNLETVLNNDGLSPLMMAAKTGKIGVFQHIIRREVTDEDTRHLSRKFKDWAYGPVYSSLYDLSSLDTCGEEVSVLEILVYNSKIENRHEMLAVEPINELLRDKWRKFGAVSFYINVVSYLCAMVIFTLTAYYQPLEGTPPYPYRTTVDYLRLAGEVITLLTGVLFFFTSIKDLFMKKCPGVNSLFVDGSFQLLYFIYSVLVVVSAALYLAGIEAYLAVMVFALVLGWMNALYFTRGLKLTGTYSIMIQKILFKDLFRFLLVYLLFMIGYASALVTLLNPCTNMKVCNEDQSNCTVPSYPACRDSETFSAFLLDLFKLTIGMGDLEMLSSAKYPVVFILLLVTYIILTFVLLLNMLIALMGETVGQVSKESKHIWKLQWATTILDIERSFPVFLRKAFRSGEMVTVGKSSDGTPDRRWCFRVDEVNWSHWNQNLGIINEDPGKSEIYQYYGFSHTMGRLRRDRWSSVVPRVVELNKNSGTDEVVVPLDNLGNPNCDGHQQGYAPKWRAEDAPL
Sequence of Transient receptor potential cation channel subfamily M member 8 (Homo sapiens) (Q7Z2W7 whole entry, looked up): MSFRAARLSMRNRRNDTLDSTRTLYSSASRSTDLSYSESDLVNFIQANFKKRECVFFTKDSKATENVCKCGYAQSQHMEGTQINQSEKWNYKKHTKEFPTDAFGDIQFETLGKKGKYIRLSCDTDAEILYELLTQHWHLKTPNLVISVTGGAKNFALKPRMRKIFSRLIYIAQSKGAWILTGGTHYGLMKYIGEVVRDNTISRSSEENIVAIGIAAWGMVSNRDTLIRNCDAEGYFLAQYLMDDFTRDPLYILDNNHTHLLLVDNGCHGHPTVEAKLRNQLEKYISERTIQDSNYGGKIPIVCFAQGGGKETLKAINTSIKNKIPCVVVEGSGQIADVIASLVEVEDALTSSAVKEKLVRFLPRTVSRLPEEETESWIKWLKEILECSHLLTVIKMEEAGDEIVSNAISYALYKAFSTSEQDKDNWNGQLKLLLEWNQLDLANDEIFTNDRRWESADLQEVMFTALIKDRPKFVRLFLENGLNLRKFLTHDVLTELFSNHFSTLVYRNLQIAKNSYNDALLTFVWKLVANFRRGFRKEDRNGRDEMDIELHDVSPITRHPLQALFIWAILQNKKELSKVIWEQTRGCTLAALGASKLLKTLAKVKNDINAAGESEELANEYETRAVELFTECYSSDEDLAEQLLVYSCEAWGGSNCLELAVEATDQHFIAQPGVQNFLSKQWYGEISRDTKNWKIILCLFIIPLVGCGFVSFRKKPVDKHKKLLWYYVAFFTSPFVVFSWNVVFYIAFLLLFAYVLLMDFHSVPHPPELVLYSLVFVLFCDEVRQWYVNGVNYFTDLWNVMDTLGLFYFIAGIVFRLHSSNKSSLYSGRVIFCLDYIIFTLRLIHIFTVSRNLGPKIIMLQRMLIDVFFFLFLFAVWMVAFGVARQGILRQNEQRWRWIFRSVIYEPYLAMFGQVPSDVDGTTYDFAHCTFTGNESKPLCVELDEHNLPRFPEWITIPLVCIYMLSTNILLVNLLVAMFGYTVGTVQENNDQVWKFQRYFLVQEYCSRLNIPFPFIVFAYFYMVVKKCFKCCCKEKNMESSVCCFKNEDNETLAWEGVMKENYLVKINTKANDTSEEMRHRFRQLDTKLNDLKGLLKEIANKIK

Question: Which IC50 [1] does the source give for CCNC(=O)c1cnn(-c2ccc(-n3ccc(Cl)c(Cl)c3=O)cc2)c1C(F)(F)F here?
Answer: Its IC50 is 430 nM.

Question: And the inhibition [2]?
Answer: Its inhibition is “Active”.

Question: What about the inhibition [3] of the same molecule?
Answer: The inhibition was “inactive”.

Question: What about the inhibition [4] of the same molecule?
Answer: Its inhibition is 26%.

Question: And the inhibition [5]?
Answer: Its inhibition is “inactive”.

Question: What about the Activity [6] of the same molecule?
Answer: Its Activity is “Active”.

Question: And the Activity [7]?
Answer: The Activity was “Non-Toxic”.
